Source: ChEMBL document CHEMBL3580574, “Design, Synthesis, and Biological Evaluation of Hexacyclic Tetracyclines as Potent, Broad Spectrum Antibacterial Agents” (J Med Chem, 2015)
In brackets after ≈: the same amount, converted by molar mass.

What was measured:
[1] = tested on: Pseudomonas aeruginosa; assay: Antibacterial activity against Pseudomonas aeruginosa 1145 assessed as bacterial growth inhibition by susceptibility testing assay; assay type: functional
Summary of the method: (§1)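 Broth microdilution MIC per CLSI in 96-well plates; compound stocks prepared and serially diluted in sterile deionized water; cation-adjusted Mueller Hinton broth prepared fresh and held at 4 °C before testing, supplemented with lysed horse blood as appropriate; runs accepted when comparator antibiotics fell within QC ranges for appropriate ATCC quality control strains.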

[2] = tested on: Pseudomonas aeruginosa; assay: Antibacterial activity against Pseudomonas aeruginosa 1145 infected in immunocompetent BALB/c mouse lung infection model assessed as log reduction in colony forming units at 40 mg/kg, iv bid administered at 2 hrs and 12 hrs post-infection measured 24 hrs post-drug treatment; assay type: functional
Summary of the method: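 Female BALB/c mice (18−20 g) received intranasal inoculum under light anesthesia. IV treatment at 2 and 12 h postinfection, six mice per group per dose. An untreated group was harvested at 2 h. Lungs were taken 24 h after treatment start, weighed, homogenized, diluted and plated on MacConkey medium overnight at 37 °C, 5% CO2. Read-out: CFU per gram lung.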

[3] = tested on: Escherichia coli; assay: Antibacterial activity against Escherichia coli 107 ATCC 25922 assessed as bacterial growth inhibition by susceptibility testing assay; assay type: functional
Summary of the method: (§2)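 Broth microdilution MIC per CLSI in cation-adjusted Mueller Hinton broth, made fresh and held at 4 °C before testing. Medium supplemented with lysed horse blood where appropriate. Compound stocks prepared and serially diluted in sterile deionized water. Runs were accepted against QC ranges for comparator antibiotics and ATCC QC strains.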

[4] = tested on: Burkholderia cenocepacia; assay: Antibacterial activity against Burkholderia cenocepacia 240 assessed as bacterial growth inhibition by susceptibility testing assay; assay type: functional
Summary of the method: (§3)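 Medium supplemented with lysed horse blood where appropriate. Compound stocks prepared and serially diluted in sterile deionized water. Runs were accepted against QC ranges for comparator antibiotics and ATCC QC strains.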

[5] = tested on: Staphylococcus aureus; assay: Antibacterial activity against Staphylococcus aureus 101 ATCC 29213 assessed as bacterial growth inhibition by susceptibility testing assay; assay type: functional; settings: Staphylococcus aureus, 101 ATCC 29213; read-out: MIC; summary of the method: as §2
[6] = tested on: Enterococcus faecalis; assay: Antibacterial activity against tet(M) tetracycline-resistant Enterococcus faecalis 327 assessed as bacterial growth inhibition by susceptibility testing assay; assay type: functional; summary of the method: as §1
[7] = tested on: Proteus mirabilis; assay: Antibacterial activity against Proteus mirabilis 385 assessed as bacterial growth inhibition by susceptibility testing assay; assay type: functional; summary of the method: as §2
[8] = tested on: Staphylococcus aureus; assay: Antibacterial activity against methicillin-resistant, tet(M) tetracycline-resistant Staphylococcus aureus 161 assessed as bacterial growth inhibition by susceptibility testing assay; assay type: functional; summary of the method: as §1
[9] = tested on: Staphylococcus aureus; assay: Antibacterial activity against tet(K) tetracycline-resistant Staphylococcus aureus 158 assessed as bacterial growth inhibition by susceptibility testing assay; assay type: functional; settings: Staphylococcus aureus, 158; read-out: MIC
[10] = tested on: Klebsiella pneumoniae; assay: Antibacterial activity against Klebsiella pneumoniae 457 harboring CTX-M-15 gene assessed as bacterial growth inhibition by susceptibility testing assay; assay type: functional; settings: Klebsiella pneumoniae, 457; read-out: MIC; summary of the method: as §1
[11] = tested on: Enterobacter cloacae; assay: Antibacterial activity against tet(A) tetracycline-resistant Enterobacter cloacae 603 assessed as bacterial growth inhibition by susceptibility testing assay; assay type: functional; summary of the method: as §1
[12] = tested on: Acinetobacter baumannii; assay: Antibacterial activity against tet(B) tetracycline-resistant Acinetobacter baumannii 250 assessed as bacterial growth inhibition by susceptibility testing assay; assay type: functional; summary of the method: as §1
[13] = tested on: Enterococcus faecium; assay: Antibacterial activity against tet(M) tetracycline-resistant Enterococcus faecium 404 assessed as bacterial growth inhibition by susceptibility testing assay; assay type: functional
[14] = tested on: Escherichia coli; assay: Antibacterial activity against tet(A) tetracycline-resistant Escherichia coli 155 assessed as bacterial growth inhibition by susceptibility testing assay; assay type: functional; settings: Escherichia coli, 155; read-out: MIC; summary of the method: as §1
[15] = tested on: Stenotrophomonas maltophilia; assay: Antibacterial activity against Stenotrophomonas maltophilia 256 assessed as bacterial growth inhibition by susceptibility testing assay; assay type: functional; summary of the method: as §3
[16] = tested on: Streptococcus pneumoniae; assay: Antibacterial activity against tet(M) tetracycline-resistant Streptococcus pneumoniae 160 assessed as bacterial growth inhibition by susceptibility testing assay; assay type: functional
[17] = tested on: Pseudomonas aeruginosa; assay: Antibacterial activity against Pseudomonas aeruginosa 555 BAA-47 assessed as bacterial growth inhibition by susceptibility testing assay; assay type: functional; settings: Pseudomonas aeruginosa, 555 BAA-47; read-out: MIC; summary of the method: as §2
[18] = tested on: Pseudomonas aeruginosa; assay: Antibacterial activity against Pseudomonas aeruginosa 694 infected in iv dosed immunocompetent CD-1 mouse thigh infection model assessed as reduction in colony forming units administered twice daily at 2 hrs and 12 hrs post-infection measured 24 hrs post-drug treatment; assay type: functional, organism-based
Summary of the method: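 Thigh model: inoculum given intramuscularly into the right thigh on day 0. IV dosing with vehicle, test agent or comparator at 2 and 12 h postinfection. Untreated groups were harvested at 2 and 24 h. Thigh muscle was collected at 24 h postinfection, homogenized in PBS pH 7.4, diluted and plated on Brain Heart Infusion agar + 0.5% charcoal. Read-out: CFU per gram thigh.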

[19] = Escherichia coli, 107 ATCC 25922, read-out: MIC
[20] = Burkholderia cenocepacia, 240, read-out: MIC
[21] = Enterococcus faecalis, 327, read-out: MIC
[22] = Proteus mirabilis, 385, read-out: MIC
[23] = Staphylococcus aureus, 161, read-out: MIC
[24] = Enterobacter cloacae, 603, read-out: MIC
[25] = Acinetobacter baumannii, 250, read-out: MIC
[26] = Enterococcus faecium, 404, read-out: MIC
[27] = Stenotrophomonas maltophilia, 256, read-out: MIC
[28] = Streptococcus pneumoniae, 160, read-out: MIC

Structure (SMILES) | MIC [3, 19] | MIC [4, 20] | MIC [5] | MIC [6, 21] | MIC [7, 22] | MIC [8, 23] | MIC [9] | MIC [10] | MIC [11, 24] | MIC [12, 25] | MIC [13, 26] | MIC [14] | MIC [15, 27] | MIC [16, 28] | MIC [17] | other results
C[C@@H](O)[C@H]1C(=O)N2C(C(=O)O)=C(S[C@@H]3CN[C@H](C(=O)N(C)C)C3)[C@H](C)[C@H]12 [MEROPENEM] | – | – | – | – | – | – | – | – | – | – | – | – | – | – | – | MIC [1]: 4 µg/mL (≈ 10.4 µM); log10CFU/g [2]: 2
CN(C)[C@@H]1C(O)=C(C(N)=O)C(=O)[C@@]2(O)C(O)=C3C(=O)c4c(O)c5c(c(OC(F)(F)F)c4C[C@H]3C[C@@H]12)[C@@H]1[C@@H](CCN1C)CN5 | ≤ 0.0156 µg/mL | 8 µg/mL (≈ 13.1 µM) | 0.0625 µg/mL (≈ 0.103 µM) | 0.0312 µg/mL (≈ 0.0513 µM) | 2 µg/mL (≈ 3.29 µM) | 0.125 µg/mL (≈ 0.205 µM) | ≤ 0.0156 µg/mL | 0.5 µg/mL (≈ 0.822 µM) | 0.5 µg/mL (≈ 0.822 µM) | 1 µg/mL (≈ 1.64 µM) | ≤ 0.0156 µg/mL | 0.0312 µg/mL (≈ 0.0513 µM) | 0.25 µg/mL (≈ 0.411 µM) | ≤ 0.0156 µg/mL | 8 µg/mL (≈ 13.1 µM) | –
CN(C)[C@@H]1C(O)=C(C(N)=O)C(=O)[C@@]2(O)C(O)=C3C(=O)c4c(O)c5c(c(F)c4C[C@H]3C[C@@H]12)[C@H]1N(C)CC[C@@]1(C)CN5 | 0.25 µg/mL (≈ 0.449 µM) | 32 µg/mL (≈ 57.5 µM) | 0.5 µg/mL (≈ 0.898 µM) | 8 µg/mL (≈ 14.4 µM) | 8 µg/mL (≈ 14.4 µM) | 8 µg/mL (≈ 14.4 µM) | 0.125 µg/mL (≈ 0.225 µM) | 4 µg/mL (≈ 7.19 µM) | 4 µg/mL (≈ 7.19 µM) | 8 µg/mL (≈ 14.4 µM) | 4 µg/mL (≈ 7.19 µM) | 2 µg/mL (≈ 3.59 µM) | 2 µg/mL (≈ 3.59 µM) | 0.25 µg/mL (≈ 0.449 µM) | 32 µg/mL (≈ 57.5 µM) | –
CN(C)[C@@H]1C(O)=C(C(N)=O)C(=O)[C@@]2(O)C(O)=C3C(=O)c4c(O)c5c(c(OC(F)(F)F)c4C[C@H]3C[C@@H]12)C1NCCC1CN5 (mixture of isomers) | 0.5 µg/mL | > 32 µg/mL | 0.5 µg/mL | 0.5 µg/mL | 4 µg/mL | 2 µg/mL | 0.25 µg/mL | 2 µg/mL | 8 µg/mL | > 32 µg/mL | 0.25 µg/mL | 2 µg/mL | 16 µg/mL | 0.25 µg/mL | 32 µg/mL | –
CN(C)CCN1CC[C@H]2CNc3c(O)c4c(c(F)c3[C@H]21)C[C@H]1C[C@H]2[C@H](N(C)C)C(O)=C(C(N)=O)C(=O)[C@@]2(O)C(O)=C1C4=O | 8 µg/mL (≈ 13.3 µM) | > 32 µg/mL | 4 µg/mL (≈ 6.67 µM) | 8 µg/mL (≈ 13.3 µM) | > 32 µg/mL | 16 µg/mL (≈ 26.7 µM) | 1 µg/mL (≈ 1.67 µM) | 32 µg/mL (≈ 53.4 µM) | > 32 µg/mL | > 32 µg/mL | 4 µg/mL (≈ 6.67 µM) | > 32 µg/mL | > 32 µg/mL | 1 µg/mL (≈ 1.67 µM) | > 32 µg/mL | –
NCC[C@H](O)C(=O)N[C@@H]1C[C@H](N)[C@@H](O[C@H]2O[C@H](CN)[C@@H](O)[C@H](O)[C@H]2O)[C@H](O)[C@H]1O[C@H]1O[C@H](CO)[C@@H](O)[C@H](N)[C@H]1O [AMIKACIN] | – | – | – | – | – | – | – | – | – | – | – | – | – | – | – | MIC [1]: 1 µg/mL (≈ 1.71 µM); log10CFU/g [2]: 2
CN(C)[C@@H]1C(O)=C(C(N)=O)C(=O)[C@@]2(O)C(O)=C3C(=O)c4c(O)c5c(c(F)c4C[C@H]3C[C@@H]12)[C@@H]1[C@@H](CCN1C)CN5 (stereo in doubt; 10c) | – | – | – | – | – | – | – | – | – | – | – | – | – | – | – | inhibition [18]: Dose-dependent effect
CN(C)[C@@H]1C(O)=C(C(N)=O)C(=O)[C@@]2(O)C(O)=C3C(=O)c4c(O)c5c(c(F)c4C[C@H]3C[C@@H]12)[C@@H]1[C@@H](CCN1C)CN5 (stereo in doubt; 10b) | – | – | 0.5 µg/mL (≈ 0.922 µM) | – | – | – | 0.125 µg/mL (≈ 0.23 µM) | 1 µg/mL (≈ 1.84 µM) | – | – | – | 1 µg/mL (≈ 1.84 µM) | – | – | 8 µg/mL (≈ 14.7 µM) | MIC [3]: 0.25 µg/mL (≈ 0.461 µM); MIC [4]: 32 µg/mL (≈ 59 µM); MIC [6]: 4 µg/mL (≈ 7.37 µM); MIC [7]: 2 µg/mL (≈ 3.69 µM); MIC [8]: 4 µg/mL (≈ 7.37 µM); MIC [11]: 2 µg/mL (≈ 3.69 µM); MIC [12]: 8 µg/mL (≈ 14.7 µM); MIC [13]: 1 µg/mL (≈ 1.84 µM); MIC [15]: 4 µg/mL (≈ 7.37 µM); MIC [16]: 0.125 µg/mL (≈ 0.23 µM)
CCCN1CC[C@@]2(C)CNc3c(O)c4c(c(F)c3[C@@H]12)C[C@H]1C[C@H]2[C@H](N(C)C)C(O)=C(C(N)=O)C(=O)[C@@]2(O)C(O)=C1C4=O | 1 µg/mL (≈ 1.71 µM) | > 32 µg/mL | 0.5 µg/mL (≈ 0.855 µM) | 8 µg/mL (≈ 13.7 µM) | 32 µg/mL (≈ 54.7 µM) | 8 µg/mL (≈ 13.7 µM) | 0.125 µg/mL (≈ 0.214 µM) | 16 µg/mL (≈ 27.4 µM) | 16 µg/mL (≈ 27.4 µM) | 16 µg/mL (≈ 27.4 µM) | 4 µg/mL (≈ 6.84 µM) | 4 µg/mL (≈ 6.84 µM) | 4 µg/mL (≈ 6.84 µM) | 0.5 µg/mL (≈ 0.855 µM) | > 32 µg/mL | –
CN(C)[C@@H]1C(O)=C(C(N)=O)C(=O)[C@@]2(O)C(O)=C3C(=O)c4c(O)c5c(c(OC(F)(F)F)c4C[C@H]3C[C@@H]12)[C@@H]1[C@H](CN5)CC2COCCN21 (stereo not given in full) | 4 µg/mL (≈ 6.15 µM) | > 32 µg/mL | 2 µg/mL (≈ 3.07 µM) | 0.5 µg/mL (≈ 0.769 µM) | > 32 µg/mL | 4 µg/mL (≈ 6.15 µM) | 0.5 µg/mL (≈ 0.769 µM) | > 32 µg/mL | > 32 µg/mL | 16 µg/mL (≈ 24.6 µM) | 0.25 µg/mL (≈ 0.384 µM) | 16 µg/mL (≈ 24.6 µM) | 16 µg/mL (≈ 24.6 µM) | 0.0625 µg/mL (≈ 0.0961 µM) | > 32 µg/mL | –
